The text below walks through data of PubChem BioAssay.

Calls of active or inactive are those of the source.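 How the source made its calls, unless noted: active means viability at or below 10% of carrier control in both of two separate runs; inconclusive means viability at or below 10% in only one of the two runs; inactive means the rest.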

Assay [1] in a line: Her2 expression decrease, cell viability multiplex – SKBR3 breast tumor cells, AlphaScreen, ATP viability, primary screen (AID 461;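 active means Her2 level under about 52% in both replicate screens, with viability over 70% of control, limit read from the data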;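 on Her2 level: lower value means less Her2 protein in the cells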;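 on viability: percent of carrier control wells set as 100% viability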). The conditions noted are these: SKBR3 Her2 protein level, 18-24 h, measured here: SKBR3 viability, ATP luminescence, at 10 µM.
Assay [2] has as its target Receptor tyrosine-protein kinase erbB-2 (Homo sapiens) (UniProt P04626). The description is as above. The conditions noted are these: 18-24 h, at 10 µM, stronger effect = lower value.
Assay [3] in a line: reduced viability of SK-BR-3 breast cancer cells – cell-based, 24 h, human, pilot screen (AID 572).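 Further: compound exposure lasted between 18 and 24 h rather than exactly 24 h; 100% = carrier-treated control wells.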 The note with it: SK-BR-3 viability, CellTiter-Glo luminescence, at 10 µM, stronger effect = lower value. Background: In ATP-based viability assays light output follows the ATP content of the culture.
Assay [4] in a line: HUVEC growth inhibition – cell-based, human, primary screen (AID 575;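 active means viability at or below 30% in both replicate assays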;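 further: 100% = median of untreated cell wells with 0.1% DMSO on each plate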). The conditions noted are these: HUVEC proliferation, CellTiter-Glo luminescence, 72 h; at 10 µM; stronger effect = lower value. Put shortly:
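Assay system: Primary human umbilical vein endothelial cells | Quantity: 1250 cells per well | Medium: Supplemented EBM, 2% fetal bovine serum | Detection: CellTiter-Glo luminescence measuring cellular ATP | Read-out: % viability vs DMSO wells | Plate: Collagen-coated 384-well format | Times: 72 h exposure, 37 °C, 5% CO2, 30 min RT equilibration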

Assay [5] is described as follows: H69AR cell proliferation blockers – human, duplicate replicates, primary screen (AID 580;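 active means viability at or under a set limit in both replicates, limit being median viability minus 3 SD, cut at about 48% in these data, passing the limit was not always enough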;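 further: 100% = mean luminescence of untreated wells and 0% = no signal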). The note with it: H69AR lung tumor cells viability, ATP luminescence, 72 h; at 10 µM; stronger effect = lower value.
The nature of assay [6]: MRP1 drug-resistance reversers in H69AR cells – cell-based, doxorubicin co-treatment, pilot screen (AID 601;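 active means viability loss from added drug above about 55%, and viability with drug at most 40%, in both replicates, limit read from the data, passing the limit was not always enough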). The conditions noted are these: CellTiter-Glo, 72 h, at 10 µM; for differential viability (reversal): stronger effect = higher value.
The nature of assay [7]: yeast transport mutant growth inhibition pilot in 384-well plates, post-Golgi transport modulator project (AID 636; in the data active means inhibition above about 31%). The conditions noted are these: absorbance 615 nm, about 18 h, stronger effect = higher value.
Assay [8] is described as follows: growth suppression of yeast trafficking mutant, preliminary HTS, modulators of trafficking downstream of Golgi apparatus project, 1536-format plate, OD 615 nm (AID 637; in the data active means inhibition above about 30%). The note with it: yeast transport mutant growth, absorbance 615 nm, 18 h; stronger effect = higher value.
Setting [9] is: H69AR cells + 2 uM doxorubicin, measured here: viability with 2 uM doxorubicin, stronger effect = lower value.
Where [10] appears, read: H69AR cells, compound alone cytotoxicity.

Chain of Receptor tyrosine-protein kinase erbB-2 (Homo sapiens) (P04626 whole entry, looked up): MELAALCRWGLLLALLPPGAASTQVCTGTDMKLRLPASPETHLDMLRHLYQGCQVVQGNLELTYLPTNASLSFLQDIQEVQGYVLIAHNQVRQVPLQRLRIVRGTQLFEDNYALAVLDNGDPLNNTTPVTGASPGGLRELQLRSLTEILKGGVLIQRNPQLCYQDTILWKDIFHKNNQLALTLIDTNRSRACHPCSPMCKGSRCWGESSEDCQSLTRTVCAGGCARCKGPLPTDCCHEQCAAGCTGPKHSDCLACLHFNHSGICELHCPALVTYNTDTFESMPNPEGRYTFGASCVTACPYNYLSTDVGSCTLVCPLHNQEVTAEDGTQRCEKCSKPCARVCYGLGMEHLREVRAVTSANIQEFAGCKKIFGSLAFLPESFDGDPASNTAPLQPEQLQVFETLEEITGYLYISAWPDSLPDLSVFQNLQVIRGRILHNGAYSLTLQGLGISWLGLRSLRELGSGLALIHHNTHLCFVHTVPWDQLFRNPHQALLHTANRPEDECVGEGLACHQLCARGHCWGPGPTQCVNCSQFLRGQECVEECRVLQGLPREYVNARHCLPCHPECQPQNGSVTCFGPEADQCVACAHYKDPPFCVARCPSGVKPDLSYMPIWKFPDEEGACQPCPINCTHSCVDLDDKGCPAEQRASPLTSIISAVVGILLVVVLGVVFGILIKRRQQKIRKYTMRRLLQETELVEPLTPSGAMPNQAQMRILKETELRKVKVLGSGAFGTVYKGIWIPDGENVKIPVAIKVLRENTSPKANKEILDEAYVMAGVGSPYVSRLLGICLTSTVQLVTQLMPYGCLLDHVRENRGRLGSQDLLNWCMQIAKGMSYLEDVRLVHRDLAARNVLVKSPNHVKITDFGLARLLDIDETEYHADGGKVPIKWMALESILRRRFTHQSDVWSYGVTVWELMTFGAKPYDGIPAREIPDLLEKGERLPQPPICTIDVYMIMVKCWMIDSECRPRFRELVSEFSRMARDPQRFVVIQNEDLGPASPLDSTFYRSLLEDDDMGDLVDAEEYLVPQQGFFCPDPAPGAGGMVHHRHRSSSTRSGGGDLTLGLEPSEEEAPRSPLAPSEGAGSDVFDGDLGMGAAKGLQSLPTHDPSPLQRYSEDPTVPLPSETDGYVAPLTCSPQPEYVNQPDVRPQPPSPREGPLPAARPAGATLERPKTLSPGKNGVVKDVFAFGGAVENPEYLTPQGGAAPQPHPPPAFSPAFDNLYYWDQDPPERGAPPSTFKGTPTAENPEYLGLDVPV

By viability is commonly meant a read-out of living cells in per cent, often relative to untreated cells. The inhibition is the change of the read-out against control, counted positive when it falls. As for `CCSc1nnc(NC(=O)CSc2nnc(Cc3cccn3C)n2-c2ccc(C)cc2)s1`, the viability in assay [1] was 95.5%; in assay [3], 95.5% (inactive); in assay [4], 78.4% (inactive); in assay [5] it was 88.8% (inactive); in assay [6] (setting [9]), 96.1%; in assay [6] (setting [10]) it was 88.8%. Moreover, the Her2 level in assay [2] was 108% (inactive). Further, the differential viability (reversal) in assay [6] (H69AR cells + 2 uM doxorubicin) was -7.38% (inactive). Further, the results for the inhibition in assay [7] and in assay [8] were -1.56% (inactive) and -5.24% (inactive), respectively.

`Cc1cccc(NC(=O)CC(C)(C)C)c1`: the viability in assay [1] was 110%; in assay [3], 110% (inactive); in assay [4] it was 92.4% (inactive); in assay [5], 97.9% (inactive); in assay [6] (setting [9]), 95.6%; in assay [6] (setting [10]), 97.9%. The Her2 level in assay [2] was 90.5% (inactive). Further, the differential viability (reversal) in assay [6] (H69AR cells + 2 uM doxorubicin) is 2.31% (inactive). For the same molecule, the inhibition in assay [7] is -6.53% (inactive); in assay [8], -5.08% (inactive).

Take `CCOC(=O)C1CCN(C(c2cc3cc(C)cc(C)c3[nH]c2=O)c2nnnn2C2CCCCC2)CC1` (stereo not given): the viability is 69.5% in assay [1]; 69.5% (inactive) in assay [3]; 57.3% (inactive) in assay [4]; 62.8% (inactive) in assay [5]; 57.2% in assay [6] (setting [9]); 62.8% in assay [6] (setting [10]). In addition, the Her2 level in assay [2] is 80% (inactive). For the same molecule, in assay [6] (H69AR cells + 2 uM doxorubicin), the differential viability (reversal) is 5.56% (inactive). Further, the inhibition is -2.6% (inactive) in assay [7] and 2.38% (inactive) in assay [8].

For `Cc1cccc(N2C(=O)CC(Sc3nc(C)c4c(n3)CCCC4)C2=O)c1` (stereo not given), the viability in assay [1] is 80.5%; in assay [3], 80.5% (inactive); in assay [4], 102% (inactive); in assay [5] it was 90.3% (inactive); in assay [6] (setting [9]), 90.3%; in assay [6] (setting [10]), 90.3%. Besides, the Her2 level in assay [2] was 128% (inactive). The differential viability (reversal) in assay [6] (H69AR cells + 2 uM doxorubicin) was -0.055% (inactive). Moreover, the figures for the inhibition in assay [7] and in assay [8] were -0.27% (inactive) and 27.5% (inactive), respectively.

Consider `N#CC1=C(N)SC(N)=C(C#N)C1c1ccc(C(F)(F)F)cc1`, for which the viability in assay [1] was 90%; in assay [3], 90% (inactive); in assay [4], 56.3% (inactive); in assay [5], 84.3% (inactive); in assay [6] (setting [9]), 89.3%; in assay [6] (setting [10]), 84.3%. For the same molecule, the Her2 level in assay [2] is 104% (inactive). For the same molecule, in assay [6] (H69AR cells + 2 uM doxorubicin), the differential viability (reversal) is -4.95% (inactive). The values for the inhibition in assay [7] and in assay [8] were 5.58% (inactive) and 0.82% (inactive), respectively.

With `COc1ccc(NC(=O)CC2Oc3ccccc3NC2=O)cc1` (stereo not given), the viability in assay [1] is 87.5%; in assay [3], 87.5% (inactive); in assay [4], 96.2% (inactive); in assay [5], 97.6% (inactive); in assay [6] (setting [9]), 97.1%; in assay [6] (setting [10]) it was 97.6%. Besides, in assay [2], the Her2 level is 90% (inactive). Moreover, in assay [6] (H69AR cells + 2 uM doxorubicin), the differential viability (reversal) is 0.535% (inactive). The inhibition in assay [7] is 0.27% (inactive); in assay [8], -4.75% (inactive).

Take `Cc1cc(C)c(Cn2c(=O)n(CCCC(=O)NCc3ccco3)c(=O)c3ccccc32)c(C)c1`: the viability in assay [1] is 99%; in assay [3], 99% (inactive); in assay [4], 89.4% (inactive); in assay [5] it was 94.9% (inactive); in assay [6] (setting [9]) it was 83.5%; in assay [6] (setting [10]), 94.9%. The Her2 level in assay [2] was 97.5% (inactive). In addition, in assay [6] (H69AR cells + 2 uM doxorubicin), the differential viability (reversal) was 11.4% (inactive). The inhibition is -1.45% (inactive) in assay [7] and 9.18% (inactive) in assay [8].

Take `Cc1ccc(C2c3sc(=O)[nH]c3SC3C(=O)NC(=O)C32)cc1` (stereo not given): the viability in assay [1] is 94%; in assay [3] it was 94% (inactive); in assay [4], 111% (inactive); in assay [5] it was 105% (inactive); in assay [6] (setting [9]) it was 99.2%; in assay [6] (setting [10]) it was 105%. Moreover, in assay [2], the Her2 level is 87% (inactive). Further, the differential viability (reversal) in assay [6] (H69AR cells + 2 uM doxorubicin) was 6.17% (inactive). Further, the results for the inhibition in assay [7] and in assay [8] were -5.62% (inactive) and -4.29% (inactive), respectively.

For the molecule `O=S(=O)(c1cccc(-c2nnco2)c1)N1CCCC1`, the viability in assay [1] is 100%; in assay [3], 100% (inactive); in assay [4], 114% (inactive); in assay [5], 95.4% (inactive); in assay [6] (setting [9]), 92.8%; in assay [6] (setting [10]), 95.4%. Besides, in assay [2], the Her2 level was 116% (inactive). For the same molecule, the differential viability (reversal) in assay [6] (H69AR cells + 2 uM doxorubicin) is 2.63% (inactive). In addition, the values for the inhibition in assay [7] and in assay [8] were -3.33% (inactive) and -7.42% (inactive), respectively.

For the molecule `CCCC(=O)Nc1ccccc1-c1nnn(CC(=O)Nc2ccc(OCC)cc2)n1`, the viability in assay [1] was 108%; in assay [3], 108% (inactive); in assay [4], 62% (inactive); in assay [5], 89.1% (inactive); in assay [6] (setting [9]), 97.9%; in assay [6] (setting [10]), 89.1%. Also, the Her2 level in assay [2] was 87% (inactive). The differential viability (reversal) in assay [6] (H69AR cells + 2 uM doxorubicin) is -8.82% (inactive). Further, the inhibition in assay [7] is 1.82% (inactive); in assay [8], -4.75% (inactive).

Take `CCC(=O)NC1(C(F)(F)F)C(=O)NC(C)=C1C#N` (stereo not given): the viability in assay [1] was 102%; in assay [3] it was 102% (inactive); in assay [4], 101% (inactive); in assay [5] it was 97.9% (inactive); in assay [6] (setting [9]), 92.7%; in assay [6] (setting [10]) it was 97.9%. Moreover, in assay [2], the Her2 level was 84.5% (inactive). In assay [6] (H69AR cells + 2 uM doxorubicin), the differential viability (reversal) is 5.2% (inactive). Also, the inhibition in assay [7] is -4.74% (inactive); in assay [8], 1.59% (inactive).

Take `O=C(CSc1nc2ncccc2[nH]1)Nc1ccc2c(c1)OCCO2`: the viability was 108% in assay [1]; 108% (inactive) in assay [3]; 85.6% (inactive) in assay [4]; 82% (inactive) in assay [5]; 82.4% in assay [6] (setting [9]); 82% in assay [6] (setting [10]). Also, the Her2 level in assay [2] was 118% (inactive). Moreover, the differential viability (reversal) in assay [6] (H69AR cells + 2 uM doxorubicin) was -0.395% (inactive). Besides, the inhibition was -2.86% (inactive) in assay [7] and -0.82% (inactive) in assay [8].

On to `CCc1nc(C)c(C#N)c2cc(OC)c(OC)cc12`, for which the viability in assay [1] was 103%; in assay [3], 103% (inactive); in assay [4] it was 77.8% (inactive); in assay [5], 82.4% (inactive); in assay [6] (setting [9]), 74%; in assay [6] (setting [10]) it was 82.4%. Further, the Her2 level in assay [2] is 90% (inactive). Further, in assay [6] (H69AR cells + 2 uM doxorubicin), the differential viability (reversal) is 8.46% (inactive). Besides, the inhibition in assay [7] was -0.91% (inactive); in assay [8], 3.93% (inactive).

On to `CCOc1cc(CN2CCN(C(=O)c3ccco3)CC2)ccc1OC`, for which the viability is 79.5% in assay [1]; 79.5% (inactive) in assay [3]; 88.7% (inactive) in assay [4]; 89.5% (inactive) in assay [5]; 87.9% in assay [6] (setting [9]); 89.5% in assay [6] (setting [10]). The Her2 level in assay [2] is 102% (inactive). For the same molecule, the differential viability (reversal) in assay [6] (H69AR cells + 2 uM doxorubicin) was 1.51% (inactive). Further, the inhibition is -2.69% (inactive) in assay [7] and 0.83% (inactive) in assay [8].

For the molecule `O=c1cc(CSc2ccccn2)c2ccccc2[nH]1`, the viability was 91.5% in assay [1]; 91.5% (inactive) in assay [3]; 85.2% (inactive) in assay [4]; 93.1% (inactive) in assay [5]; 85.1% in assay [6] (setting [9]); 93.1% in assay [6] (setting [10]). The Her2 level in assay [2] was 76% (inactive). In addition, the differential viability (reversal) in assay [6] (H69AR cells + 2 uM doxorubicin) is 8.09% (inactive). The results for the inhibition in assay [7] and in assay [8] were -4.46% (inactive) and 4.13% (inactive), respectively.

Consider `CCCc1cn(S(=O)(=O)c2ccc(OC)cc2OC)nc1N`, for which the viability in assay [1] was 98%; in assay [3], 98% (inactive); in assay [4], 92.8% (inactive); in assay [5] it was 92.4% (inactive); in assay [6] (setting [9]), 88.7%; in assay [6] (setting [10]) it was 92.4%. In assay [2], the Her2 level was 84.5% (inactive). Moreover, in assay [6] (H69AR cells + 2 uM doxorubicin), the differential viability (reversal) is 3.72% (inactive). Also, the inhibition was -7.2% (inactive) in assay [7] and 0% (inactive) in assay [8].
